# Myeloid diff 2: induction of myeloid progenitor differentiation, primary screen, cell-based, flow cytometry, MLPCN library. ER-HoxA9 myeloid progenitors, lysozyme-GFP differentiation. calls only at 10 µM. hit rate 1% among 360,000. AID 624256, 2012;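 active means normalized GFP-positive differentiation at or above the plate's own cutoff, the solvent-only control mean plus 3 SD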;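 further: cells exposed to compound for four days before flow analysis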
# NRP1-CendR mod: modulators of CendR peptide binding to NRP-1, primary screen, biochemical, fluorescence polarization, uHTS | inhibition, % at 25 µM | Neuropilin-1 (Homo sapiens), O14786 | FAM-RPARPAR peptide binding to NRP-1 | hit rate 0.85% among 360,000 | AID 602438, 2012;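 active means inhibition or corrected inhibition above about 18%, plus a signal ratio from 0.5 to 1.5, limit read from the data, passing the limit was not always enough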
# Granule exo inh: LAMP-1 surface exposure blockers, TALL-104 cells – cell-based, flow cytometry, MLPCN library, primary screen | TALL-104 LAMP-1 surface exposure; cells stimulated with thapsigargin and PMA | inhibition, % at 10 µM | hit rate 0.66% among 360,000 | AID 651702, 2012;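 active means inhibition above about 55%, limit read from the data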
# ATG4B inhibitor: ATG4B protease inhibitors, primary screen, biochemical, fluorescence, uHTS. Cysteine protease ATG4B (Homo sapiens), Q9Y4P1. ATG4B cleavage of LC3-PLA2, NBD-HPC fluorescence, 1 h. inhibition, % at 8.33 µM. hit rate 0.51% among 340,000. AID 504462, 2011; in the data active means inhibition above about 40%
# ABCB6 inh 2: ABCB6 transporter inhibitors, primary screen, K562-ABCB6 cells, flow cytometry, MLPCN library; fluorescence ratio to DMSO, % at 10 µM; K562-ABCB6 porphyrin accumulation, 1 h; active compounds read low; hit rate 0.19% among 360,000; ATP-binding cassette sub-family B member 6 (Homo sapiens), Q9NP58; AID 602162, 2011;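 active means fluorescence ratio to DMSO below 75%, the collection mean minus 3 SD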;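 further: signal is porphyrin accumulated inside mitochondria; 100% equals median channel fluorescence of DMSO control wells; lower ratio means ABCB6 inhibition with less porphyrin fluorescence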
# Target sequence (Q9NP58 whole entry, looked up): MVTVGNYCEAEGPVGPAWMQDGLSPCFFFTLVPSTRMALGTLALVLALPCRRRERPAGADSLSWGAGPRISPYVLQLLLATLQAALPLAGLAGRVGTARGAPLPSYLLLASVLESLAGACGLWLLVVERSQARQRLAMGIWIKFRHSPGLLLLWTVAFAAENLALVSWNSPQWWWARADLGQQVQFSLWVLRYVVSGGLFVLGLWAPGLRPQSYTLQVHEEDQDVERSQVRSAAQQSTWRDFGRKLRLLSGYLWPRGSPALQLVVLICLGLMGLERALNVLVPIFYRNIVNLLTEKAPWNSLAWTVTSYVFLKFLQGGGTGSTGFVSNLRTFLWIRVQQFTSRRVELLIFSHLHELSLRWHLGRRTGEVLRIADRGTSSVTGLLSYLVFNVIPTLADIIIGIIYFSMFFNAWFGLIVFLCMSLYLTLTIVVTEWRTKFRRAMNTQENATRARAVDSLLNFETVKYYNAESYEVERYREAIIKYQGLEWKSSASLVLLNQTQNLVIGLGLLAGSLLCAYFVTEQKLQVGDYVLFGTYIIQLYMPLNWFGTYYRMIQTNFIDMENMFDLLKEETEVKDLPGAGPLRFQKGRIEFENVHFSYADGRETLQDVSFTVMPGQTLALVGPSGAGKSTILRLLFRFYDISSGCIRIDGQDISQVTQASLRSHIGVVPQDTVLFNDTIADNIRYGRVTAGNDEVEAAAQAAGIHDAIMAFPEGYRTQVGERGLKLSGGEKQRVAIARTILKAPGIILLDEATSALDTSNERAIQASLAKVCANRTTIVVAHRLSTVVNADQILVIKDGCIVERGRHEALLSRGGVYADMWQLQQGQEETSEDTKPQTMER
# Arr AP2 block: inhibitors of beta-arrestin/AP2 binding, primary screen, biochemical, GPCR trafficking, flow cytometry; beta-arrestin 1 C-terminal peptide binding to AP2 beta2-adaptin appendage (human); FITC-arrestin peptide / GST-AP2 beads; AP2 beta2 appendage carries R879A mutation; inhibition, % at 10 µM; hit rate 0.31% among 340,000; AID 504490, 2011;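 active means inhibition above a set limit, near 3 SD of compounds lacking own fluorescence, cut at about 54% in these data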;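 further: plate controls were DMSO wells for no effect and 5 µM unlabelled arrestin peptide for full effect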
#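 Measured by: flow cytometry, FL1 (488/535 nm); Material: AP2 appendage R879A on GSH beads; Evaluation: percent response; Timing: pre-incubation 12 min, peptide binding 1 h, room temperature; Also added: 50 nM FITC-arrestin peptide; Medium: PBS with 0.05% Tween 20 and 0.1% BSA.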
# ATG4B conf: ATG4B protease inhibitors, retest, confirmation, biochemical, fluorescence, single concentration | shares compounds with ATG4B inhibitor | ATG4B protease fluorescent substrate cleavage assay | inhibition, % at 8.33 µM | hit rate 92% among 320 | AID 504757, 2011; in the data active means inhibition above about 39%
# PLA2 counter: PLA2 enzyme inhibition, counter-screen for ATG4B inhibitor project, biochemical, single concentration, uHTS hits; shares compounds with ATG4B inhibitor; purified PLA2, NBD-C6-HPC fluorescence, 45 min; inhibition, % at 8.33 µM; hit rate 66% among 1,600; in the data active means inhibition above about 50%
# An asterisk follows results filed as active; i = inactive; u = inconclusive; x = no result given; + = active, no number. The list is not random: actives were taken first. Their share in the collection is about 3.3%.
SMILES,Myeloid diff 2,NRP1-CendR mod,Granule exo inh,ATG4B inhibitor,ABCB6 inh 2,Arr AP2 block,PLA2 counter,others
CCN(CCCn1c(SCC#N)nc2ccccc2c1=O)c1ccccc1,i,-17.5,6.5,43.5*,96.0,3.5,44.9,
O=C(CCc1nnc2ccc(NCc3ccco3)nn12)N1CCCCC1,+,0.2,-1.5,-1.8,98.0,-1.3,x,
CCC(C)(C)C1CCc2[nH]nc(C(=O)NCCCNC(=O)OC(C)(C)C)c2C1 (centres undefined),i,-9.2,-1.7,-14.7,97.0,7.1,x,
COc1ccc(CCn2c(C)c(C(C)=O)c3cc(OC(=O)c4ccco4)ccc32)cc1OC,i,6.9,-0.6,-11.4,89.0,6.7,x,
Cc1ccc(C)c(N2CCN(C(=O)CCCn3c(=S)[nH]c4cc5c(cc4c3=O)OCO5)CC2)c1,i,-2.0,-0.1,51.8*,100.0,-5.9,62.5*,
CCC(Sc1nc(-c2ccccc2)c(C#N)c(=O)[nH]1)C(=O)Nc1nnc(C)s1 (centres undefined),i,-9.0,-2.4,8.6,94.0,32.7,x,
NC(=O)c1ccc(N2CCCCCC2)c([N+](=O)[O-])c1,i,-8.6,-13.0,67.9*,107.0,6.3,70.4*,
Cc1ccc(NC(=O)c2cc(NC(=O)CCC(=O)O)ccc2N2CCCCC2)cc1,i,-14.3,-2.2,45.9*,98.0,-4.0,49.0,
O=c1cc(CO)occ1OCc1cccc(F)c1,i,8.7,-1.8,8.6,93.0,-3.4,x,
Cc1ccc(S(=O)(=O)N2[C@@H](c3cccc(Cl)c3)C(C(=O)O)=CC[C@H]2c2ccc3c(c2)OCO3)cc1,i,-1.5,3.0,-4.8,100.0,5.7,x,
Cc1nn(CCCC(=O)Nc2cc(Oc3ccc(F)cc3)cc([N+](=O)[O-])c2)c(C)c1[N+](=O)[O-],i,-7.4,-3.8,56.3*,95.0,-3.7,60.4*,
Cc1cc(C)nc(N2CCCC(C(=O)NCCC3=CCCCC3)C2)n1 (centres undefined),i,-10.5,-2.2,-6.0,96.0,-3.3,x,
CCCCC[C@@H](C)N1C[C@@H](COCc2ccccc2)Oc2cc(N3CC[C@@H](O)C3)ccc2S1(=O)=O,i,11.5,-2.7,x,98.0,x,x,
N=C1c2ccccc2CN1NC(=O)CC12CC3CC(CC(C3)C1)C2,+,-2.6,-0.1,7.6,103.0,27.1,x,
COc1ccccc1Nc1nn2c(=O)c3ccc(C(=O)N4CCCC(C)C4)cc3nc2s1 (centres undefined),u,-0.9,17.8,46.3*,99.0,-15.4,63.0*,
Cc1cc(C)cc(OCC(=O)NNC(=O)CN2C(=O)c3ccccc3C2=O)c1,i,-28.2,-0.8,-1.9,101.0,8.0,x,
Cc1onc(-c2ccccc2)c1CNC(=O)Nc1ccc(C(F)(F)F)cc1,i,-7.1,-1.0,37.6,101.0,12.0,x,
Cc1ccc(C(=O)NC(=S)Nc2ccccc2C(F)(F)F)cc1C,i,-20.5,-2.1,44.5*,95.0,9.3,47.3,ATG4B conf=61.8*
CS(=O)(=O)N1CCC(C(=O)Nc2cc(Cl)ccc2Cl)CC1,i,-7.1,-2.1,-9.8,101.0,-0.5,x,
COc1ccc(N=C2S/C(=C\c3ccc(OC(C)C(=O)O)c(OC)c3)C(=O)N2CCc2c[nH]c3ccccc23)cc1 (centres undefined),i,0.6,1.5,57.8*,94.0,-16.2,64.6*,
CCOc1cc(C(N)=O)cc(Br)c1OCc1ccccc1,i,-0.5,0.3,46.2*,100.0,6.9,60.3*,
O=S(=O)(Nc1cc2nc3ccccc3nc2n1Cc1ccccc1)c1ccc(Cl)cc1,+,-48.9,66.4*,45.1*,141.0,8.8,32.2,
CCC1=C(OC(=O)N(CC)CC)N2C(=O)OC(=NCCc3c[nH]c4ccccc34)[C@]2(Cc2ccccc2)[C@H]2C1=CC[C@H]1C(=O)N(CC(=O)OC)C(=O)[C@H]12,i,2.1,3.3,5.5,97.0,-1.0,x,
CC1CCCCC1NC(=O)COC(=O)c1c2c(nc3ccccc13)/C(=C/c1ccco1)CC2 (centres undefined),i,-41.7,-1.1,53.1*,116.0,10.7,44.7,ATG4B conf=75.1*
Cc1ccc(N2CCN(S(=O)(=O)N3CCCCCC3)CC2)cc1Cl,i,0.6,1.1,-5.3,91.0,17.6,x,
SMILES,Myeloid diff 2,NRP1-CendR mod,Granule exo inh,ATG4B inhibitor,ABCB6 inh 2,Arr AP2 block,PLA2 counter,others
NC(=O)CCC(NS(=O)(=O)c1ccc(Cl)cc1)C(=O)NCc1ccc(Cl)cc1 (centres undefined),i,-2.2,7.7,-5.6,99.0,6.6,x,
COc1cc(/C=C2\SC(=Nc3ccccc3)N(CCc3c[nH]c4ccccc34)C2=O)ccc1OC(C)C(=O)O (centres undefined),i,-24.8,0.1,46.0*,73.0*,2.8,19.4,ATG4B conf=51.0*
CCC(C)[C@H](Nc1nc(-c2ccccc2)nc2c1oc1ccccc12)C(=O)O (some centres undefined),i,4.2,4.4,44.1*,104.0,12.4,54.4*,
O=C1NC(=S)/C(=C\c2ccc(-c3ccccc3Cl)o2)S1,i,-28.1,-2.2,65.0*,103.0,27.8,7.7,
O=C(CCCn1c(=S)[nH]c2cc3c(cc2c1=O)OCO3)N1CCN(c2ccccc2F)CC1,i,-1.1,5.0,50.6*,102.0,-7.4,53.7*,
O=C(NCc1ccc(F)cc1)Nc1cccc(Cl)c1,i,3.5,-0.5,67.2*,97.0,-1.5,73.4*,
COc1ccc([N+](=O)[O-])c(OC)c1C(=O)NC(=O)Nc1c(F)c(F)c(F)c(F)c1F,i,3.8,25.0,5.8,100.0,-1.1,x,
CC(=O)Nc1ccc2nc(NC(=O)CCc3ccccc3)sc2c1,i,2.4,-2.2,-1.6,97.0,13.6,x,
CN(C(=O)C1CCC(=O)N(CCCN2CCCC2=O)C1)C(C1CC1)C1CC1 (centres undefined),i,8.2,-0.9,-0.1,98.0,-8.4,x,
C#CCCC(=O)c1ccccc1/C=[N+](\[O-])c1ccccc1,i,-32.4,1.6,41.7*,100.0,28.1,62.0*,
